Source: ChEMBL document CHEMBL2417509, “Synthesis and biological evaluation of prodigiosene conjugates of porphyrin, estrone and 4-hydroxytamoxifen” (2013)

Key:
Type in all cases: functional
[1] = tested on: SN12C; assay: Cytotoxicity against human SN12C cells after 2 days by sulforhodamine B assay; details: 48 h
Summary of the method: (§1)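 NCI60 multi-dose screen, 59 human tumour lines available. Cells exposed to compound across a 5-log mol/L concentration range for 2 days, then fixed and stained with sulphorhodamine B, optical density read. Growth inhibition calculated against time-zero control and untreated cells. GI50 derived from the dose series, average of two replicates.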

[2] = tested on: UACC-62; assay: Cytotoxicity against human UACC62 cells after 2 days by sulforhodamine B assay; details: UACC-62, 48 h
Summary of the method: (§2)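 NCI DTP NCI60 multi-dose screen (59 human tumour lines available). Cells exposed to compound over a 5-log mol/L concentration range for 2 days, then fixed and stained with sulphorhodamine B, with optical density read. Growth inhibition calculated relative to time-zero cells and untreated cells, giving GI50 (half-maximal growth inhibition concentration). Average of two replicates.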

[3] = tested on: MDA-MB-435; assay: Cytotoxicity against human MDA-MB-435 cells after 2 days by sulforhodamine B assay; details: MDA-MB-435, 48 h; summary of the method: as §1
[4] = tested on: U-251; assay: Cytotoxicity against human U251 cells after 2 days by sulforhodamine B assay; details: U-251, 48 h; summary of the method: as §2
[5] = Cytotoxicity against human NCI-ADR-RES cells after 2 days by sulforhodamine B assay; details: 48 h; summary of the method: as §1
[6] = tested on: HCT-15; assay: Cytotoxicity against human HCT15 cells after 2 days by sulforhodamine B assay; details: HCT-15, 48 h; summary of the method: as §1
[7] = tested on: MCF7; assay: Cytotoxicity against human MCF7 cells after 2 days by sulforhodamine B assay; details: MCF7, 48 h; summary of the method: as §1
[8] = tested on: CAKI-1; assay: Cytotoxicity against human CAKI-1 cells after 2 days by sulforhodamine B assay; details: CAKI-1, 48 h; summary of the method: as §1
[9] = tested on: HOP-92; assay: Cytotoxicity against human HOP92 cells after 2 days by sulforhodamine B assay; details: HOP-92, 48 h; summary of the method: as §1
[10] = tested on: SK-MEL-2; assay: Cytotoxicity against human SK-MEL-2 cells after 2 days by sulforhodamine B assay; details: SK-MEL-2, 48 h; summary of the method: as §1
[11] = tested on: SK-OV-3; assay: Cytotoxicity against human SKOV3 cells after 2 days by sulforhodamine B assay; details: SK-OV-3, 48 h; summary of the method: as §1
[12] = tested on: UACC-257; assay: Cytotoxicity against human UACC257 cells after 2 days by sulforhodamine B assay; details: UACC-257, 48 h; summary of the method: as §2
[13] = tested on: K562; assay: Cytotoxicity against human K562 cells after 2 days by sulforhodamine B assay; details: K562, 48 h; summary of the method: as §1
[14] = tested on: ACHN; assay: Cytotoxicity against human ACHN cells after 2 days by sulforhodamine B assay; details: 48 h; summary of the method: as §1
[15] = tested on: PC-3; assay: Cytotoxicity against human PC3 cells after 2 days by sulforhodamine B assay; details: PC-3, 48 h; summary of the method: as §1
[16] = tested on: HCT-116; assay: Cytotoxicity against human HCT116 cells after 2 days by sulforhodamine B assay; details: HCT-116, 48 h; summary of the method: as §1
[17] = tested on: NCI-H522; assay: Cytotoxicity against human NCI-H522 cells after 2 days by sulforhodamine B assay; details: NCI-H522, 48 h; summary of the method: as §1
[18] = tested on: SNB-19; assay: Cytotoxicity against human SNB19 cells after 2 days by sulforhodamine B assay; details: SNB-19, 48 h; summary of the method: as §2
[19] = tested on: SW-620; assay: Cytotoxicity against human SW620 cells after 2 days by sulforhodamine B assay; details: SW-620, 48 h; summary of the method: as §2
[20] = tested on: SF-539; assay: Cytotoxicity against human SF539 cells after 2 days by sulforhodamine B assay; details: SF-539, 48 h; summary of the method: as §1
[21] = tested on: OVCAR-5; assay: Cytotoxicity against human OVCAR5 cells after 2 days by sulforhodamine B assay; details: OVCAR-5, 48 h; summary of the method: as §1
[22] = tested on: OVCAR-4; assay: Cytotoxicity against human OVCAR4 cells after 2 days by sulforhodamine B assay; details: OVCAR-4, 48 h; summary of the method: as §1
[23] = Cytotoxicity against human Hs578T cells after 2 days by sulforhodamine B assay; details: Hs-578T, 48 h; summary of the method: as §1
[24] = tested on: NCI-H226; assay: Cytotoxicity against human NCI-H226 cells after 2 days by sulforhodamine B assay; details: NCI-H226, 48 h; summary of the method: as §1
[25] = tested on: Malme-3M; assay: Cytotoxicity against human MALME-3M cells after 2 days by sulforhodamine B assay; details: 48 h; summary of the method: as §1
[26] = tested on: A549; assay: Cytotoxicity against human A549/ATCC cells after 2 days by sulforhodamine B assay; details: A549, 48 h; summary of the method: as §1
[27] = tested on: NCI-H23; assay: Cytotoxicity against human NCI-H23 cells after 2 days by sulforhodamine B assay; details: NCI-H23, 48 h; summary of the method: as §1
[28] = tested on: RXF 393; assay: Cytotoxicity against human RXF393 cells after 2 days by sulforhodamine B assay; details: RXF 393, 48 h; summary of the method: as §1
[29] = tested on: IGROV-1; assay: Cytotoxicity against human IGROV1 cells after 2 days by sulforhodamine B assay; details: IGROV-1, 48 h; summary of the method: as §1
[30] = read-out: LC50 (the source's name)

CCC(=C(c1ccc(OCCN(C)C)cc1)c1ccc(OC(=O)CCCCC(=O)C2=C(C)/C(=C/c3[nH]c(-c4ccc[nH]4)cc3OC)N=C2C)cc1)c1ccccc1 showed a GI50 [1] of 5.37 µM, a TGI [1] of 21.4 µM and a CC50 [1, 30] of 56.2 µM. It also gave a GI50 [2] of 4.9 µM, a TGI [2] of 17.8 µM and a CC50 [2, 30] of 45.7 µM. The GI50 [3] was 6.92 µM, the TGI [3] was 45.7 µM and the CC50 [3, 30] was greater than 100 µM. The GI50 [4] was 7.76 µM, the LC50 [4] was greater than 100 µM and the TGI [4] was 30.2 µM. The GI50 [5] was 12.6 µM, the TGI [5] was 46.8 µM and the CC50 [5, 30] was greater than 100 µM. For the same compound, the GI50 [6] was 4.47 µM, the LC50 [6] was greater than 100 µM and the TGI [6] was 28.8 µM. For the same compound, the GI50 [7] was 0.05 µM, the LC50 (concentration giving 50% net cell kill) [7] was 4.68 µM and the TGI [7] was 1.2 µM. The GI50 [8] was 6.31 µM, the LC50 (concentration killing 50% of the cells present at time zero) [8] was greater than 100 µM and the TGI [8] was 36.3 µM. The GI50 [9] was 1.12 µM, the TGI [9] was 6.31 µM and the CC50 [9, 30] was 47.9 µM. For the same compound, the GI50 [10] was 16.6 µM, the LC50 [10] was 67.6 µM and the TGI [10] was 33.1 µM. The GI50 [11] was 14.1 µM, the LC50 (concentration killing 50% of starting cells) [11] was 52.5 µM and the TGI [11] was 26.9 µM. For the same compound, the GI50 [12] was 12 µM, the TGI [12] was 28.8 µM and the CC50 [12, 30] was 69.2 µM. For the same compound, the GI50 [13] was 3.16 µM, the LC50 (concentration killing 50% of cells) [13] was 72.4 µM and the TGI [13] was 12.6 µM. For the same compound, the GI50 [14] was 4.79 µM, the LC50 (concentration killing 50% of cells) [14] was 77.6 µM and the TGI [14] was 22.9 µM. The GI50 [15] was 4.57 µM, the LC50 (concentration killing 50% of cells) [15] was 58.9 µM and the TGI [15] was 20.4 µM. The GI50 [16] was 3.55 µM, the LC50 (concentration killing 50% of cells vs time zero) [16] was 37.1 µM and the TGI [16] was 13.8 µM. It also gave a GI50 [17] of 3.55 µM, an LC50 [17] of 43.6 µM and a TGI [17] of 14.4 µM. The GI50 [18] was 8.13 µM, the TGI [18] was 23.4 µM and the CC50 [18, 30] was 56.2 µM. For the same compound, the GI50 [19] was 3.16 µM, the LC50 (concentration killing 50% of cells) [19] was 34.7 µM and the TGI [19] was 11.5 µM. It also gave a GI50 [20] of 12.9 µM, an LC50 [20] of 58.9 µM and a TGI [20] of 27.5 µM. For the same compound, the GI50 [21] was 10.5 µM, the LC50 [21] was 47.9 µM and the TGI [21] was 22.4 µM. It also gave a GI50 [22] of 4.37 µM, an LC50 (concentration killing 50% of cells) [22] of 70.8 µM and a TGI [22] of 22.4 µM. It also gave a GI50 [23] of 5.01 µM, a TGI [23] of 47.9 µM and a CC50 [23, 30] greater than 100 µM. It also gave a GI50 [24] of 14.1 µM, an LC50 [24] of 83.2 µM and a TGI [24] of 34.7 µM. It also gave a GI50 [25] of 9.33 µM, an LC50 [25] greater than 100 µM and a TGI [25] of 34.7 µM. The GI50 [26] was 3.89 µM, the LC50 (concentration giving 50% net cell kill) [26] was 50.1 µM and the TGI [26] was 15.8 µM. For the same compound, the GI50 [27] was 12.6 µM, the LC50 (concentration killing 50% of cells) [27] was 69.2 µM and the TGI [27] was 29.5 µM. The GI50 [28] was 3.89 µM, the LC50 (concentration killing 50% of cells) [28] was 44.7 µM and the TGI [28] was 17.8 µM. For the same compound, the GI50 [29] was 13.2 µM, the LC50 [29] was greater than 100 µM and the TGI [29] was 45.7 µM.
